MEKK2 mut-MEK5: MEK5 binding signal on mutant MEKK2 PB1, primary screen, biochemical, multiplex bead flow cytometry, Alexa488-MEK5. Alexa488-MEK5 binding to MEKK2 mutant. percent response, % at 10 µM. hit rate 0.35% among 290,000; in the data active = percent response above about 24%, passing the limit was not always enough
MEKK2 WT-MEK5: modulators of MEK5 binding to wildtype MEKK2, primary screen, biochemical, multiplex bead flow cytometry, Alexa488-MEK5; Mitogen-activated protein kinase kinase kinase 2 (Homo sapiens), Q9Y2U5; Alexa488-MEK5 binding to MEKK2 WT; actives lie on both sides; binding response (% of control), % at 10 µM; hit rate 1.1% among 290,000; in the data active = binding response below about 67% or above about 130%
IMP-1 inhibitor: IMP-1 metallo-beta-lactamase inhibitors, primary screen, biochemical, epi-absorbance readout, Pseudomonas aeruginosa enzyme | metallo-beta-lactamase IMP-1 (Pseudomonas aeruginosa) | purified IMP-1, nitrocefin hydrolysis, epi-absorbance fluorescence | inhibition, % at 5.6 µM | hit rate 0.45% among 290,000;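 active = inhibition above the mean plus 3 SD of all compounds in the same screening run, cut at about 4.5% in these data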;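 also: 0% = IMP-1 with DMSO and 100% = DMSO wells lacking enzyme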
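assay system = purified recombinant IMP-1 metallo-beta-lactamase enzyme | schedule = 15 min preincubation plus 25 min reaction at 25 °C | signal = Epi-absorbance fluorescence, 480 nm excitation, 530 nm emission | read-out basis = percent inhibition from optical density relative to buffer-blank wells | controls = IMP-1 with DMSO as 0%, enzyme-free DMSO as 100%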
MEKK3 PB1 HTS: modulators of MEKK3-MEK5 PB1 binding, primary screen, biochemical, wildtype MEKK3, multiplex bead flow cytometry, Alexa488-MEK5 | binding response (% of control), % at 10 µM | AID 1529, 2009 | bead-based flow cytometry, Alexa488-MEK5 binding to MEKK3; actives lie on both sides; 0 = blocked by unlabeled MEK5, 100 = vehicle | Mitogen-activated protein kinase kinase kinase 3 (Homo sapiens), Q99759 | hit rate 1.4% among 290,000;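 active = binding response more than 3 SD above or below the average of its plate-row segment, actives on both sides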;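 also: Alexa488 bead fluorescence after subtracting the streptavidin-only scavenger bead signal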
Target sequence (Q99759 whole entry, looked up): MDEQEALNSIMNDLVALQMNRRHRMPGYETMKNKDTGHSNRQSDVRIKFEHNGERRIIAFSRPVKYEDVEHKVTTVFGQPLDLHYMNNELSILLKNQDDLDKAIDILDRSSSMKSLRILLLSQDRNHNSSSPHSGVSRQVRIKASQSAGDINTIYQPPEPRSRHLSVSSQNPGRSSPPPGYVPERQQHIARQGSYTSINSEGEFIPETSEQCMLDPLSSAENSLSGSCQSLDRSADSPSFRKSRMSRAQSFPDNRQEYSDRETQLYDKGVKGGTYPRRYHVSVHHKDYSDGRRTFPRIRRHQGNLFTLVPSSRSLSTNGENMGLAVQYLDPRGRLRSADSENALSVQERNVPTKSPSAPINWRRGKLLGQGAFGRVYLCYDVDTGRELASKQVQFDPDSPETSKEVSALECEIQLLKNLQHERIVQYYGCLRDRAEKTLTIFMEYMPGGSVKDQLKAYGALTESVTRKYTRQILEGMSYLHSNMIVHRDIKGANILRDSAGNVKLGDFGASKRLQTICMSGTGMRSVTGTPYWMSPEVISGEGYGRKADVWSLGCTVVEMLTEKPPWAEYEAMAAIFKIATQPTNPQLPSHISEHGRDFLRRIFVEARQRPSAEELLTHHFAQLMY
VIM-2 inhibitor: VIM-2 metallo-beta-lactamase inhibitors, primary screen, biochemical, epi-absorbance readout, Pseudomonas aeruginosa enzyme | purified VIM-2, nitrocefin hydrolysis, epi-absorbance fluorescence | hit rate 0.89% among 290,000 | inhibition, % at 5.6 µM | AID 1527, 2009;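 active = inhibition above the mean of all tested compounds plus 3 SD, cutoff set per screening run, cut at about 7.5% in these data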;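 also: red hydrolysis product quenches plate fluorescence so inhibitors raise well fluorescence; 0% = enzyme with DMSO and 100% = DMSO without enzyme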
MEKK2wt confirm: modulators of MEK5 binding to wildtype MEKK2, confirmation, biochemical, single concentration, multiplex bead flow cytometry; shares compounds with MEKK3 PB1 HTS; Alexa488-MEK5 binding to MEKK2 WT; actives lie on both sides; binding response (% of control), % at 10 µM; hit rate 2.4% among 5,900; AID 1892, 2009; in the data active = binding response below about 16% or above about 210%; inactive = in between
MEKK2mut confirm: mutant MEKK2 PB1-MEK5 binding signal retest – biochemical, single concentration, multiplex bead flow cytometry, confirmation; percent response, % at 10 µM; Alexa488-MEK5 binding to MEKK2 mutant; shares compounds with MEKK3 PB1 HTS; hit rate 2% among 5,900; in the data active = percent response mostly above about 71%, no sharp cut-off; inactive = mostly below about 38%;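 also: higher means compound restores mutant binding toward wildtype level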
MEKK3 confirm: MEKK3 wild-type PB1 binding to MEK5, inhibitors, confirmation, biochemical, bead multiplex flow cytometry, single concentration, wildtype; shares compounds with MEKK3 PB1 HTS; Alexa488-MEK5 binding to MEKK3; stronger effect = lower value; binding response (% of control), % at 10 µM; hit rate 1.8% among 5,900; AID 1894, 2009;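 active = binding response below 72% of control, or above a set upper limit, though filed actives all read lower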;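 also: 100% = DMSO only wells and 0% = binding blocked by excess unlabeled MEK5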
Active calls of the source: *; · = no result given; [ ] = another dose, or the depositor's remark. Only some compounds are listed: those with a hit (about 3.4% of all), similar ones and a draw of the others.

SMILES	MEKK2 mut-MEK5	MEKK2 WT-MEK5	IMP-1 inhibitor	MEKK3 PB1 HTS	VIM-2 inhibitor	MEKK2wt confirm	MEKK2mut confirm	MEKK3 confirm
COc1ccc(/C=C/C(=O)c2ccc(OC)cc2OC)c(OC)c1	3	94	-1	106	1	·	·	·
N#CCCn1cc(CNCc2ccccc2)c(-c2cccc([N+](=O)[O-])c2)n1	23	160*	-3	105	-1	144	21	99
O=C(Nc1cccs1)Nc1cccnc1Cl	7	102	-4	102	-4	·	·	·
Brc1ccc(C2=Nc3ccccc3C(c3ccncc3)=NN2)cc1	-11	96	-1	100	0	·	·	·
COc1cccc(C(C(=O)NC(C)(C)C)N(Cc2ccc(C)cc2)C(=O)CCC(=O)Nc2cc(C)on2)c1OC (configuration not stated)	5	104	-5	102	-4	·	·	·
CC(C)(C)c1cc(NCCCn2ccnc2)n2ncc(-c3ccc(Cl)cc3)c2n1	37*	157*	3	98	2	158	37	113
CN(C)CCN1C(=O)c2oc3ccccc3c(=O)c2C1c1ccc(F)cc1 (configuration not stated)	-26	-1.0*[inhibitor]	-3	2.0*[inhibitor]	-6	110	14	105
O=C(OCCC1Oc2cccnc2NC1=O)c1ccc([N+](=O)[O-])cc1 (configuration not stated)	-9	75	1	74*[inhibitor]	1	100	-1	99
CCOc1c2ccc(C(=O)NCc3ccc4c(c3)OCO4)cc2nn1CCOC	-1	98	-3	94	-3	·	·	·
Cc1nn(S(=O)(=O)N(C)C)c(C)c1CN1C(=O)c2ccccc2C1=O	-4	97	-1	96	-1	·	·	·
COc1ccc(CCNC(=O)c2n[nH]c3ccccc23)cc1	-5	95	-6	100	-3	·	·	·
CC(C)n1c(O)c(/C=C2\C=Nc3ccccc32)sc1=Nc1ccccc1	-35	22*[inhibitor]	-1	13*[inhibitor]	-3	106	0	100
CCOC(=O)c1c(C)[nH]c(C(=O)NCc2ccco2)c1C	6	122	-1	143*	-3	96	0	97
CCOC(=O)c1ccc(NC(=S)NN2CCN(C)CC2)cc1	-6	58	0	41*[inhibitor]	3	98	-3	99
CN(C)CCCN(C(=O)/C=C/c1cccs1)c1nc2ccc(F)cc2s1	30	152*	-2	107	-2	149	30	108
O=C(Nn1c(C2CC2)nc2ccccc2c1=O)c1ccco1	4	104	-3	106	1	·	·	·
Cc1ccc(NC(=O)c2ccc(-n3cccn3)c([N+](=O)[O-])c2)cc1	-3	96	-2	99	-3	·	·	·
c1ccc(CSc2ccc(-c3ccc4c(c3)OCO4)nn2)cc1	10	110	-4	101	-2	·	·	·
COc1cc(OC)cc(C(=O)NNC(=O)c2ccccn2)c1	0	106	-2	135*	-3	113	5	105
COc1ccc(Cl)cc1NC(=O)NC(C)C	-13	54	0	47*[inhibitor]	0	100	-4	102
COc1ccc(NC(=O)CC2C(=O)N(c3ccc(Cl)cc3)C(=S)N2CCc2ccccn2)cc1 (configuration not stated)	0	104	-3	130*	-2	101	-7	100
CCCCCCn1c(N2CCC(C(N)=O)CC2)nc2c1c(=O)n(C)c(=O)n2C	-21	2.0*[inhibitor]	-2	2.0*[inhibitor]	-1	102	4	101
S=C(NCc1ccco1)N1CCN(c2ccc(Cl)cc2)CC1	1	100	-4	98	-3	·	·	·
O=P(Cc1ccccc1)(c1ccccc1)c1ccccc1	3	115	-3	96	-2	·	·	·
COc1ccccc1CCNC(=O)CSc1nnc2ccc(-c3ccncc3)nn12	11	118	0	133*	0	97	5	102
SMILES	MEKK2 mut-MEK5	MEKK2 WT-MEK5	IMP-1 inhibitor	MEKK3 PB1 HTS	VIM-2 inhibitor	MEKK2wt confirm	MEKK2mut confirm	MEKK3 confirm
COc1ccc(CCNCc2ccc(OCc3ccc(Cl)nc3)c(OC)c2)cc1OC	6	108	-2	103	-3	·	·	·
Cc1nnc(NC(=O)c2sc3nc(-c4cccs4)cc(C(F)(F)F)c3c2N)s1	-8	68	-3	88	-1	·	·	·
CCOC(=O)CNc1nc(Cl)nc(NC(C)(C)C)n1	2	119	-3	130*	-3	102	0	96
CN(C(=S)Nc1ccc(SC(F)F)cc1)c1ccc(O)cc1	0	107	-3	133*	-2	113	6	102
CCOC(=O)c1ccc(NC(=S)NC2CCCC2)cc1	-1	95	-4	65*[inhibitor]	-2	99	-2	99
COC(=O)C1=C(C)N(Cc2ccccc2)C(=S)N[C@H]1c1cccc(F)c1	-1	98	-5	100	-2	·	·	·
CCOc1ccc(C(=O)NCC(c2cccs2)N(C)C)cc1OCC (configuration not stated)	-2	94	-5	70*[inhibitor]	-3	100	5	103
COc1nc(C)nc2c1ccc1ccccc12	2	104	-2	136*	-1	98	-4	104
CCNC(=O)CON=C1c2ccccc2-c2ccccc21	0	103	-1	99	0	·	·	·
O=C(N/N=C/c1c[nH]c2ccccc12)c1cc(-c2ccc3ccccc3c2)n[nH]1	15	138*	-5	112	-4	104	-5	102
COc1ccccc1OCC(=O)NCCSCc1ccc(Cl)cc1	0	108	-3	132*	-2	97	-7	100

High-throughput results from PubChem BioAssay.
